CHOP inh: blocks CHOP induction under ER stress; CHO-K1 CHOP-promoter luciferase, tunicamycin-induced, 15-18 h; AID 2732; inhibition, % at 10 µM; hit rate 3.8% among 220,000;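 active = compounds that reduced the stress-induced luciferase reporter signal by more than about 70% of percent inhibition, limit read from the data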
UPR XBP1 act: adaptive UPR (XBP1) activation | activation, % at 20 µM | hit rate 0.33% among 330,000 | CHO-XBP1 luciferase reporter, IRE1-XBP1 UPR activation, luminescence; percent of tunicamycin response, DMSO as zero;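 active = versus positive control, 20 µM dose yields 30% or more activation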
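Material – CHO cell line with stable XBP1 luciferase reporter · Buffer or medium – F12 plus 10% FBS · Compound – single point, 20 µM final compound, 1% DMSO · Schedule – 16-18 h cell attachment at 37 °C, then 6 h compound exposure · Signal – Steady-Glo luminescence read · Benchmarks – high control tunicamycin 10 µg/mL final, low control DMSO vehicle only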
CHOP UPR activ: apoptotic UPR (CHOP) activation; CHO-CHOP luciferase reporter, luminescence; percent of tunicamycin response over DMSO baseline; activation, % at 10 µM; hit rate 0.34% among 330,000; AID 449763;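 active = at 10 µM dose, activation of 40% or more, normalized to positive control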
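Assay system: CHO-CHOP cells, stable luciferase reporter of PERK-eIF2a-CHOP signalling / Buffer or medium: F12 plus 10% serum / Compound dosing: one dose, 10 µM in 0.5% DMSO / Times: 6 h compound treatment, 37 °C / Technique: luciferase luminescence / Read-out: % reporter activation, DMSO baseline versus tunicamycin full activation / Benchmarks: tunicamycin and DMSO controls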
PvdQ inh: P. aeruginosa PvdQ acylase inhibition. inhibition, % at 10 µM. hit rate 0.063% among 340,000. purified PvdQ acylase, fluorescence plate reader; in the data active = inhibition above about 30%, passing the limit was not always enough
Numbers stand for hits; 0 = inactive; - = no result shown. The full list was thinned out, with hits kept by preference.

SMILES | CHOP inh | UPR XBP1 act | CHOP UPR activ | PvdQ inh
N#C/C(=C/c1ccc(-c2ccc([N+](=O)[O-])cc2)o1)C(=O)Nc1nc(-c2cccs2)cs1 | - | - | - | 0
COc1cccc(NC(=O)CCC2CCN(C(=O)c3cccc(NC(C)=O)c3)CC2)c1 | - | 0 | 0 | 0
O=C(Nc1ccccc1Cl)C1CC(=O)N(c2ccccc2)C1 (stereo not given) | 0 | 0 | 0 | 0
O=C(c1cccc(F)c1)N1CCN(c2cc(N3CCCCC3)c(F)cc2[N+](=O)[O-])CC1 | 73.2 | 0 | 0 | 0
COc1cccc(NC(=O)Nc2cc(C(=O)O)ccc2C)c1 | 0 | 0 | 0 | 0
C=CCn1c(SCC(=O)Nc2sccc2C(N)=O)nc2sc(CC)cc2c1=O | 0 | 0 | 0 | 0
Cc1cc[n+](CC[n+]2ccc(C)cc2)cc1 | - | 0 | 0 | 0
CN(C)c1nc(Nc2ccc(Cl)cc2)nc(OCC#N)n1 | 73 | 0 | 0 | 0
Clc1ccc(-n2ncc3c(N4CCCCCC4)ncnc32)cc1 | 84 | 0 | 0 | 0
Cc1cc(OCCOc2cccc3cccnc23)cc(C)c1Cl | 74.7 | 0 | 0 | 0
NS(=O)(=O)c1ccc(CCNc2ncnc3c2c(-c2ccccc2)cn3-c2ccc(F)cc2)cc1 | 74.6 | 0 | 0 | 0
O=S(=O)(c1cc(Cl)cc(Cl)c1)N1CCCC1c1nc2ccccc2s1 (stereo not given) | 70 | 0 | 0 | 0
O=C(CSc1cc(Cl)ccc1Cl)NCC(=O)Nc1ccc(F)c(F)c1F | 72 | 0 | 0 | 0
Cc1ccc(S(=O)(=O)CCC(=O)NCCc2ccc(Cl)cc2)cc1 | - | 0 | 0 | 0
Cc1nn(-c2ccccc2)c2nc(-c3ccncc3)cc(C(=O)NCc3ccco3)c12 | 71.5 | 0 | 0 | 0
CC(=O)O[C@H]1CC2(C)[C@@H](C[C@@H](O)[C@H]3[C@@]4(C)CC[C@@H](O)[C@@H](C)[C@@H]4CC[C@@]32C)C1=C(CCC=C(C)C)C(=O)O (stereo not given in full) | 0 | - | - | -
COc1ccc(-c2nc(NC(=O)c3n[nH]c(=O)c4ccccc34)sc2C)cc1 | 100 | 0 | 0 | 0
COc1ccc(-c2noc(CCCC(=O)Nc3ccc(C(N)=O)cc3)n2)cc1 | 82 | 0 | 0 | 0
COc1ccc(CCC(C)Nc2cccc(F)c2)cc1 (stereo not given) | 88 | 0 | 0 | 0
Cc1ccc(-c2nnc(SCC(=O)NC3CCS(=O)(=O)C3)nc2-c2ccc(C)cc2)cc1 (stereo not given) | 0 | 0 | 0 | 0
COc1cc(C(c2c(C)[nH][nH]c2=O)c2c(C)[nH][nH]c2=O)ccc1OCc1ccc([N+](=O)[O-])cc1 | 0 | 0 | 0 | 0
CNc1sc(C(=O)c2ccc(F)cc2)c(N)c1-c1nc2ccccc2s1 | 84 | 0 | 0 | 0
O=C(N/N=C/c1ccc(Cl)cc1Cl)C1CCN(c2ncc(C(F)(F)F)cc2Cl)CC1 | 96.0 | - | - | -
Cc1ccc2nc(Nc3nc(CSc4nnnn4-c4ccccc4)cc(=O)[nH]3)nc(C)c2c1 | 0 | 0 | 0 | 0
O=S(=O)(Nc1cccc(-c2ccc3nncn3n2)c1)c1cc(F)ccc1F | - | 0 | 0 | 0
SMILES | CHOP inh | UPR XBP1 act | CHOP UPR activ | PvdQ inh
CCOC(=O)N1CCN(c2ccc(O)cc2)CC1 | 0 | 0 | 0 | 0
CC(C)CC(CO)N1CCN(C(=O)c2ccc(Cl)c(Cl)c2)CCC1=O (stereo not given) | - | 0 | 0 | 0
Cc1ccc(OCCC(=O)O)cc1 | 0 | 0 | 0 | 0
CCc1ccc(-c2cn(C3CCCCC3)c(=S)[nH]2)cc1 | 0 | 0 | 0 | 0
CC(C)Oc1ccccc1OCCCOc1cccc2cccnc12 | 0 | 0 | 0 | 0
COc1cccc(C(=O)NNC(=O)c2ccccc2)c1 | - | 0 | 0 | 0
C/C=C/C(=O)Nc1nnc(-c2ccccc2C)s1 | 85 | 0 | 0 | 0
O=C(/C=C/c1ccccc1)/C=C/c1ccccc1 | 98 | 0 | 0 | 0
Cc1ccc(/C=C2/NC(=O)N(Cc3ccc(Br)cc3)C2=O)o1 | 105 | 0 | 0 | 0
CCC(=O)Nc1ccccc1-c1nnn(CC(=O)N2c3ccccc3CC2C)n1 (stereo not given) | 76 | 0 | 0 | 0
COC(=O)C(C)Oc1ccc(-c2nccc(-c3cccs3)n2)cc1 (stereo not given) | 91 | 0 | 0 | 0
CCCC(=O)OCC(=O)c1[nH]c(C)c(C(C)=O)c1C | 0 | 0 | 0 | 0
Cc1ccc(Nc2nc(=O)c3cc([N+](=O)[O-])ccc3s2)cc1 | 93.3 | 0 | 0 | 0
CCCCN1/C(=C/c2ccc3ccccc3[n+]2CC)Sc2ccccc21 | 84.4 | 0 | 0 | 0
O=C(c1cccs1)N1CCN(CCCc2ccccc2)CC1 | 75 | 0 | 0 | 0
Cc1ccc(C(C(=O)NC2CCCCC2)N(Cc2ccco2)C(=O)Cc2c[nH]c3ccccc23)o1 (stereo not given) | 86.5 | 0 | 0 | 0
c1ccc2sc(N3CCOCC3)nc2c1 | 0 | 0 | 0 | 0
Cc1cc(Br)ccc1NC(=O)CN1C(=O)C2C3CC(c4ccccc4)C(C3)C2C1=O (stereo not given) | 84.6 | 0 | 0 | 0
C[C@H](NC(=O)Cc1ccccc1)C(=O)N1CCC2(CC1)NCCc1[nH]cnc12 | - | 0 | 0 | 0
O=C1c2cccc3cccc(c23)C(=O)N1CCN1CCN(C(=S)Nc2ccc(F)cc2)CC1 | 0 | 0 | 43 | -
COC(=O)N1CCN(c2ccc(Cl)c(Cl)c2)CC1 | 0 | 0 | 0 | 0
CN1CCN(c2ccc([N+](=O)[O-])cc2C(=O)c2ccc(Br)cc2)CC1 | 0 | 0 | 0 | 0
CCn1c(NC(=O)Nc2cccc(C)c2C)cc2sccc21 | 90.2 | 0 | 0 | 0
Cc1cccc(NC(=O)CNC(=O)c2ccc3c(c2)OCO3)n1 | - | 0 | 0 | 0
Cc1c(C)c2c(OCC(=O)NCc3ccccn3)cc3c(c2oc1=O)CCC(C)(C)O3 | - | 0 | 0 | 0
SMILES | CHOP inh | UPR XBP1 act | CHOP UPR activ | PvdQ inh
OC(COC(c1ccc(Cl)cc1)c1ccc(Cl)cc1)CN1CCN(c2ccccn2)CC1 (stereo not given) | 91 | 0 | 0 | 0
Oc1c(I)cc(Cl)c2cccnc12 | 85.0 | 0 | 0 | 0
Cc1nn(S(=O)(=O)c2ccc(Cl)cc2)c(C)c1Sc1ccc([N+](=O)[O-])cc1 | 85.2 | - | - | 0
CC(C)Cn1c(O)c(/C=C2\C=NN=C2c2ccccc2)sc1=S | 71 | 0 | 0 | 0
CC(Sc1ccc(Cl)cc1)C(=O)Nc1ccccc1-c1ccccc1 (stereo not given) | 93 | - | - | 0
O=[N+]([O-])c1ccc(-c2ccc(/C=N/Nc3nc(N4CCCCC4)nc(N4CCCCC4)n3)o2)cc1 | 95 | 0 | 0 | 0
CC(C)(C)c1ccccc1OCC(=O)NCCC(=O)O | 0 | 0 | 0 | 0
Cc1c(C)c2c(OCC(=O)N[C@@H](CC(C)C)C(=O)O)cc3c(c2oc1=O)CCC(C)(C)O3 | - | 0 | 0 | 0
CCN1CCN(CCCNC(=O)CCC(=O)N2CC(C)Oc3ccc(C)cc32)CC1 (stereo not given) | - | 0 | 0 | 0
Cc1cc(C)nc(N(C#N)Cc2ccc(Cl)cc2)n1 | 0 | 0 | 0 | 35.7
O=S(=O)(NCC1CCCO1)c1ccc(Cl)cc1 (stereo not given) | - | 0 | 0 | 0
NC(=O)CC(NC(=O)Cc1cccc2ccccc12)c1ccc(NC2CCCCCC2)c([N+](=O)[O-])c1 (stereo not given) | 95.5 | 0 | 0 | 0
O=C(NC(=S)Nc1nc(-c2ccc(Br)cc2)cs1)c1ccco1 | 84 | 0 | 0 | 0
